From ChEMBL document CHEMBL3763062, “Conformational Analysis of the Host-Defense Peptides Pseudhymenochirin-1Pb and -2Pa and Design of Analogues with Insulin-Releasing Activities and Reduced Toxicities” (J Nat Prod, 2015) come the findings set out here.

In brackets after ≈: the same amount, converted by molar mass. Residues, ends and D or L forms follow the SMILES beside them.

The subject of one data set is HT-29. Nature of the data set: Cytotoxicity against human HT-29 cells assessed as cell viability after 24 hrs by CellTiter-Glo luminescent assay. The conditions noted are these: HT-29, 24 h. Format: functional, cell-based. A digest of the protocol:
(§1)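 Human tumour lines and HUVEC were cultured at 37 °C in medium with antibiotics. Cells were seeded at 5 × 10³ cells/well and exposed to peptides (10⁻⁶–10⁻⁴ M) in triplicate for 24 h at 37 °C. Viability was read as ATP luminescence. IC50 is the mean concentration giving 50% cell death over at least three independent experiments.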

The next data set concerns HUVEC. Description: Cytotoxicity against human HUVEC cells assessed as cell viability after 24 hrs by CellTiter-Glo luminescent assay. Format: cell-based. The gist of the method: as §1
For orientation: In ATP-based viability assays light output follows the ATP content of the culture.

The next data set concerns Pseudomonas aeruginosa. Nature of the data set: Antibacterial activity against Pseudomonas aeruginosa ATCC 27853 by microdilution method. Format: functional. A digest of the protocol:
(§2)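 Reference ATCC strains tested. The MIC was determined by standard broth microdilution in three independent experiments.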

The subject of data set [1] is Staphylococcus epidermidis. Nature of the data set: Antibacterial activity against Staphylococcus epidermidis ATCC 12228 by microdilution method. Format: functional. The gist of the method: as §2
A general note: In broth dilution the organism is exposed to a series of concentrations in liquid medium.

The next data set has as its system Staphylococcus aureus. Nature of the data set: Antibacterial activity against Staphylococcus aureus ATCC 25923 by microdilution method. Format: functional. The gist of the method: as §2
The nature of data set [2]: Cytotoxicity in rat BRIN-BD11 cells assessed as LDH release at >1 uM after 20 mins by CytoTox96 assay. The conditions noted are these: brin-bd11, 20 min. Format: cell-based. The gist of the method:
(§3)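 BRIN-BD11 monolayers were exposed to peptides (10⁻¹¹ to 3 × 10⁻⁶ M; n = 6) for 20 min at 37 °C in KRB buffer with 5.6 mM glucose. LDH in the supernatant was quantified by a colorimetric kit and compared with 5.6 mM glucose alone.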
(In general: LDH in the medium is a marker of cell lysis.)

For a further data set, the system named is MDA-MB-231. Description: Cytotoxicity against human MDA-MB-231 cells assessed as cell viability after 24 hrs by CellTiter-Glo luminescent assay. Format: functional, cell-based. The conditions noted are these: MDA-MB-231, 24 h. The gist of the method:
as §1

A short description of data set [3]: Cytotoxicity against Swiss mouse RBC assessed as hemolytic activity […]. Format: cell-based. To be noted: Erythrocyte. The gist of the method:
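Erythrocytes came from male NIH Swiss mice and were exposed to peptides at 1.6 × 10⁻⁶ to […]. IC50 is the mean concentration producing 50% haemolysis.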

The nature of data set [4]: (§4) Induction of insulin release in rat BRIN-BD11 cells after 20 mins by radioimmunoassay in presence of 5.6 mM glucose. To be noted: BRIN-BD11, 20 min, read-out: MEC. Format: functional. A digest of the protocol:
(§5)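 BRIN-BD11 cells were seeded and allowed to attach overnight at 37 °C. They were then incubated 20 min at 37 °C with peptides (10⁻¹¹ to 3 × 10⁻⁶ M; n = 8) in KRB buffer with 5.6 mM glucose. Supernatant insulin was measured by radioimmunoassay, expressed as ng/10⁶ cells/20 min, and compared with 5.6 mM glucose alone.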

Data set [5] is described as follows: Induction of insulin release in rat BRIN-BD11 cells at 3 uM after 20 mins in presence of 5.6 mM glucose by radioimmunoassay relative to control. Format: functional. A digest of the protocol:
as §5

The next data set deals with Escherichia coli. Nature of the data set: Antibacterial activity against Escherichia coli ATCC 25922 by microdilution method. Format: functional. The gist of the method: as §2
The subject of another data set is A549. Description: Cytotoxicity against human A549 cells assessed as cell viability after 24 hrs by CellTiter-Glo luminescent assay. Format: functional, cell-based. To be noted: A549, 24 h. A digest of the protocol: as §1
The nature of data set [6]: Induction of insulin release in rat BRIN-BD11 cells at […] after 20 mins measured per 10^6 cells by radioimmunoassay in presence of 5.6 mM glucose (reference value: 0.97 to 1.05 ng). Format: functional.
A short description of data set [7]: Cytotoxicity in rat BRIN-BD11 cells assessed as LDH release at >= 1 uM after 20 mins by CytoTox96 assay. Format: cell-based. The conditions noted are these: brin-bd11, 20 min. The gist of the method: as §3
Data set [8] can be described thus: Cytotoxicity in rat BRIN-BD11 cells assessed as LDH release at 1 or 3 uM after 20 mins by CytoTox96 assay. Format: cell-based. To be noted: brin-bd11, 20 min. A digest of the protocol: as §3
The subject of another data set is BRIN-BD11. Described as §4. Format: functional. A digest of the protocol: as §5

Broadly, the IC50 is the midpoint of a concentration-inhibition curve. In general, MIC refers to the lowest concentration that inhibits growth of the organism. A higher MIC goes with a need for much substance. As for `CC[C@H](C)[C@H](NC(=O)CN)C(=O)N[C@@H](Cc1ccccc1)C(=O)N1CCC[C@H]1C(=O)N[C@H](C(=O)N[C@@H](Cc1ccccc1)C(=O)N[C@@H](C)C(=O)N[C@@H](CCCCN)C(=O)N[C@@H](CC(C)C)C(=O)N[C@@H](CC(C)C)C(=O)NCC(=O)N[C@@H](CCCCN)C(=O)N[C@H](C(=O)N[C@H](C(=O)N[C@@H](CCCCN)C(=O)N[C@H](C(=O)N[C@@H](C)C(=O)N[C@@H](CO)C(=O)N[C@@H](CO)C(=O)N[C@@H](CC(C)C)C(=O)N[C@H](C(=O)N[C@@H](CO)C(=O)N[C@@H](CCCCN)C(=O)NCC(=O)N[C@@H](CCCNC(=N)N)C(=O)NC(C(=O)N[C@@H](CCC(=O)O)C(=O)O)[C@@H](C)O)[C@@H](C)CC)C(C)C)[C@@H](C)CC)C(C)C)[C@@H](C)CC` (some centres not stated) (HELM PEPTIDE1{G.I.F.P.I.F.A.K.L.L.G.K.V.I.K.V.A.S.S.L.I.S.K.G.R.[C[C@@H](O)C(N[*:1])C(=O)[*:2]].E}$$$$V2.0), the IC50 with HT-29 came to 12 µM; with HUVEC it was 68 µM; with MDA-MB-231, 6.2 µM; in data set [3], 7 µM; with A549, 6 µM. The minimum inhibitory concentration (MIC) against Pseudomonas aeruginosa came to 80 µM (≈ 230 µg/mL); in data set [1], 5 µM (≈ 14.4 µg/mL); with Staphylococcus aureus, 5 µM (≈ 14.4 µg/mL); in the data set with Escherichia coli, 80 µM (≈ 230 µg/mL). In addition, the values for the Activity result in [2] and in data set [5] were “Toxic” and 700%, respectively. In addition, in data set [4], the minimal effective concentration worked out at 0.0001 µM.
Regarding `C[C@H](N)C(=O)O` [ALANINE], the Activity in data set [6] turned out to be 4.2 ng.
Take “H-GIFPIFAKLLGKVIKVASSLISKGRTK-OH [listing 1 of 2 here]”: the Activity entry in [7] is given as “Toxic”. Also, the IC50 in the data set on HT-29 worked out at 5.6 µM; with HUVEC, 5 µM; in the data set with MDA-MB-231 it was 4.3 µM; in data set [3], 4 µM; in the data set with A549, 2.5 µM.
Consider “H-GIFPIFAKLLGKVIKVASSLISKGRTK-OH [listing 2 of 2 here]”, for which the minimal effective concentration in data set [4] came to 0.001 µM.
Regarding `CC[C@H](C)[C@H](N)C(=O)N[C@@H](CCCCN)C(=O)N[C@H](C(=O)N1CCC[C@H]1C(=O)N[C@@H](CO)C(=O)N[C@@H](Cc1ccccc1)C(=O)N[C@@H](Cc1ccccc1)C(=O)N[C@@H](CCCNC(=N)N)C(=O)N[C@@H](CC(N)=O)C(=O)N[C@H](C(=O)N[C@@H](CC(C)C)C(=O)N[C@@H](CCCCN)C(=O)N[C@@H](CCCCN)C(=O)N[C@H](C(=O)NCC(=O)N[C@@H](CCCCN)C(=O)N[C@H](CCCCN)C(=O)N[C@@H](C)C(=O)N[C@H](C(=O)N[C@@H](CO)C(=O)N[C@@H](CC(C)C)C(=O)N[C@H](C(=O)N[C@@H](C)C(=O)NCC(=O)N[C@@H](C)C(=O)N[C@@H](CC(C)C)C(=O)N[C@@H](CCCCN)C(=O)N[C@@H](CCC(N)=O)C(=O)N[C@@H](CO)C(=O)O)[C@@H](C)CC)C(C)C)C(C)C)[C@@H](C)CC)[C@@H](C)CC`, the Activity entry in [7] is “Toxic”. Moreover, the IC50 with HT-29 stood at 11 µM; in the data set on HUVEC, 5 µM; in the data set on MDA-MB-231, 3.6 µM; in data set [3], 19 µM; with A549 it was 2.1 µM. Besides, the minimal effective concentration in [4] came out at 0.0003 µM.
On to `CC[C@H](C)[C@H](N)C(=O)N[C@@H](CCCCN)C(=O)N[C@H](C(=O)N1CCC[C@H]1C(=O)N[C@@H](CO)C(=O)N[C@@H](Cc1ccccc1)C(=O)N[C@@H](Cc1ccccc1)C(=O)N[C@H](CCCNC(=N)N)C(=O)N[C@@H](CC(N)=O)C(=O)N[C@H](C(=O)N[C@@H](CC(C)C)C(=O)N[C@@H](CCCCN)C(=O)N[C@@H](CCCCN)C(=O)N[C@H](C(=O)NCC(=O)N[C@@H](CCCCN)C(=O)N[C@@H](CCC(=O)O)C(=O)N[C@@H](C)C(=O)N[C@H](C(=O)N[C@@H](CO)C(=O)N[C@@H](CC(C)C)C(=O)N[C@H](C(=O)N[C@@H](C)C(=O)NCC(=O)N[C@@H](C)C(=O)N[C@@H](CC(C)C)C(=O)N[C@@H](CCCCN)C(=O)N[C@@H](CCC(N)=O)C(=O)N[C@@H](CO)C(=O)O)[C@@H](C)CC)C(C)C)C(C)C)[C@@H](C)CC)[C@@H](C)CC`, for which the Activity result in data set [8] was “Non-toxic”; in data set [5] it was 190%. Moreover, the IC50 was 35 µM in the data set on HT-29; 27 µM in the data set with HUVEC; 20 µM with MDA-MB-231; greater than 100 µM in data set [3]; 7.2 µM in the data set with A549. Further, the MIC came to 10 µM (≈ 31.6 µg/mL) in the data set on Pseudomonas aeruginosa, 40 µM (≈ 126 µg/mL) in [1], 80 µM (≈ 253 µg/mL) in the data set with Staphylococcus aureus and 2.5 µM (≈ 7.89 µg/mL) with Escherichia coli. Also, the minimal effective concentration in data set [4] was found to be 0.0003 µM.
For the compound `CC[C@H](C)[C@H](N)C(=O)N[C@@H](CCCCN)C(=O)N[C@H](C(=O)N1CCC[C@H]1C(=O)N[C@@H](CO)C(=O)N[C@@H](Cc1ccccc1)C(=O)N[C@@H](Cc1ccccc1)C(=O)N[C@@H](CCCNC(=N)N)C(=O)N[C@@H](CC(N)=O)C(=O)N[C@H](C(=O)N[C@@H](CC(C)C)C(=O)N[C@@H](CCCCN)C(=O)N[C@@H](CCCCN)C(=O)N[C@H](C(=O)NCC(=O)N[C@@H](CCCCN)C(=O)N[C@@H](CCC(=O)O)C(=O)N[C@@H](C)C(=O)N[C@H](C(=O)N[C@@H](CO)C(=O)N[C@@H](CC(C)C)C(=O)N[C@H](C(=O)N[C@@H](C)C(=O)NCC(=O)N[C@@H](C)C(=O)N[C@@H](CC(C)C)C(=O)N[C@@H](CCCCN)C(=O)N[C@@H](CCC(N)=O)C(=O)N[C@@H](CO)C(=O)O)[C@@H](C)CC)C(C)C)C(C)C)[C@@H](C)CC)[C@@H](C)CC`, the IC50 with HT-29 turned out to be 9.5 µM; in the data set with HUVEC, 5.6 µM; with MDA-MB-231, 6.6 µM; in data set [3], 30 µM; in the data set with A549 it was 2.5 µM. In addition, the MIC against Pseudomonas aeruginosa worked out at 20 µM (≈ 63.1 µg/mL); in data set [1], 2.5 µM (≈ 7.89 µg/mL); against Staphylococcus aureus it was 5 µM (≈ 15.8 µg/mL); in the data set on Escherichia coli, 10 µM (≈ 31.6 µg/mL). The results for the Activity entry (in data set [2]; in the data set on BRIN-BD11; in [5]) were “Toxic”, “Dose-dependent effect” and 530%, respectively. The minimal effective concentration in [4] worked out at 0.0001 µM.
